What was measured:
[1] = target: Coagulation factor XI (Homo sapiens, UniProt P03951); test: Inhibition of activated coagulation factor 11 (unknown origin) assessed as inhibitory constant
[2] = Half life in human liver microsomes; assay type: ADME, Microsome
[3] = Half life in rat liver microsomes; assay type: ADME, Microsome
[4] = Permeability from apical to basolateral side in human Caco2 cells; assay type: ADME, cell-based; conditions: Caco-2, read-out: permeability
[5] = AUC in rat; assay type: ADME; conditions: in vivo
Summary of the method: (§1)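 Rat PK after iv and po dosing; both routes given in vehicle 70% PG, 20% water, 10% ethanol; compounds dosed either in cassette or discrete format.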

[6] = Clearance in rat at 0.63 mg/kg, iv or 1.27 mg/kg, po; assay type: ADME, organism-based; conditions: in vivo; summary of the method: as §1
[7] = Volume of distribution at steady state in rat at 0.63 mg/kg, iv or 1.27 mg/kg, po; assay type: ADME, organism-based; conditions: in vivo, read-out: Vdss; summary of the method: as §1
[8] = Half life in rat at 0.63 mg/kg, iv or 1.27 mg/kg, po; assay type: ADME, organism-based; conditions: in vivo
Summary of the method: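 Rat pharmacokinetics with iv and oral dosing; the vehicle for both routes was 70% PG, 20% water and 10% ethanol. Half-life was derived from the plasma profile.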

[9] = Oral bioavailability in rat at 1.27 mg/kg; assay type: ADME, organism-based; conditions: in vivo; summary of the method: as §1
[10] = target: T1, Coagulation factor VII (Homo sapiens, UniProt P08709); test: Inhibition of activated human coagulation factor 7
T1 sequence (P08709 whole entry): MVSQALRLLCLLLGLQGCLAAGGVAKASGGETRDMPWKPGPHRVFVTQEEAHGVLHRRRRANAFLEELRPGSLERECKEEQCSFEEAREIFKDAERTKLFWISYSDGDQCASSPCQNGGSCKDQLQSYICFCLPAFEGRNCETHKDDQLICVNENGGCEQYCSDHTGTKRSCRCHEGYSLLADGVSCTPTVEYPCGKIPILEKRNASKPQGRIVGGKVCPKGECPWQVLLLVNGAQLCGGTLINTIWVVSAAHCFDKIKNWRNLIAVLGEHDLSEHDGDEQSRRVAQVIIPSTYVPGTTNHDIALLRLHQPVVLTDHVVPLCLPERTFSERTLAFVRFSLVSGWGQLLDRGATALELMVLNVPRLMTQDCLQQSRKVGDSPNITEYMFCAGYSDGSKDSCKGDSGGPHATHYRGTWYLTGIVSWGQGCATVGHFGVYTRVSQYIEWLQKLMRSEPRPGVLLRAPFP

[11] = target: Coagulation factor IX (Homo sapiens, UniProt P00740); test: Inhibition of activated human coagulation factor 9
[12] = target: Coagulation factor X (Homo sapiens, UniProt P00742); test: Inhibition of activated human coagulation factor 10
[13] = target: T2, Coagulation factor XII (Homo sapiens, UniProt P00748); test: Inhibition of activated human coagulation factor 12
T2 sequence (P00748 whole entry): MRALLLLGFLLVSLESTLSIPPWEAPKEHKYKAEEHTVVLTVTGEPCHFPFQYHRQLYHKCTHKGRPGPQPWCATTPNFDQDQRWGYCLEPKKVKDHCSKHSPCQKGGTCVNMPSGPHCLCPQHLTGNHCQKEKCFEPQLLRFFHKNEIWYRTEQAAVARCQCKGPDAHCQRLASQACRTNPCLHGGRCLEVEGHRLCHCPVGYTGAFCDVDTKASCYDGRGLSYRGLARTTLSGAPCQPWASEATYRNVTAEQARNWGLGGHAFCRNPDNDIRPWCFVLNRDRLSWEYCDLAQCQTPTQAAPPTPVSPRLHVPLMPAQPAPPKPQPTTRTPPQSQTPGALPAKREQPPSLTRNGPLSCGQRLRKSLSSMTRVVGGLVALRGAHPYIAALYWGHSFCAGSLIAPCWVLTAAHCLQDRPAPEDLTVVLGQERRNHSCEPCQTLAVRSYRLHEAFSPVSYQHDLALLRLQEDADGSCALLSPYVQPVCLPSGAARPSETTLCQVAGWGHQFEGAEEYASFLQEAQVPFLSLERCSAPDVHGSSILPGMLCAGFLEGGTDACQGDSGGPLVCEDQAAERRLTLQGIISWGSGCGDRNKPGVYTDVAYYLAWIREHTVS

[14] = target: Prothrombin (Homo sapiens, UniProt P00734); test: Inhibition of human thrombin
[15] = target: Trypsin (Homo sapiens, UniProt P07477+P07478+P35030); test: Inhibition of human trypsin; assay type: protein assay
[16] = target: Vitamin K-dependent protein C (Homo sapiens, UniProt P04070); test: Inhibition of human activated protein C
[17] = target: Plasminogen (Homo sapiens, UniProt P00747); test: Inhibition of human plasmin
[18] = target: Tissue-type plasminogen activator (Homo sapiens, UniProt P00750); test: Inhibition of human TPA
[19] = target: Urokinase-type plasminogen activator (Homo sapiens, UniProt P00749); test: Inhibition of human urokinase
[20] = Permeability from basolateral to apical side in human Caco2 cells; assay type: ADME, cell-based; conditions: Caco-2, read-out: permeability
[21] = Clearance in rat at 0.68 mg/kg, iv or 1.36 mg/kg, po; assay type: ADME, organism-based; conditions: in vivo; summary of the method: as §1
[22] = Volume of distribution at steady state in rat at 0.68 mg/kg, iv or 1.36 mg/kg, po; assay type: ADME, organism-based; conditions: in vivo, read-out: Vdss; summary of the method: as §1
[23] = Half life in rat at 0.68 mg/kg, iv or 1.36 mg/kg, po; assay type: ADME, organism-based; conditions: in vivo; summary of the method: as §1
[24] = Oral bioavailability in rat at 1.36 mg/kg; assay type: ADME, organism-based; conditions: in vivo; summary of the method: as §1
[25] = Clearance in rat at […], iv or 1.04 mg/kg, po; assay type: ADME, organism-based; conditions: in vivo
[26] = Volume of distribution at steady state in rat at […], iv or 1.04 mg/kg, po; assay type: ADME, organism-based; conditions: in vivo, read-out: Vdss
[27] = Half life in rat at […], iv or 1.04 mg/kg, po; assay type: ADME, organism-based; conditions: in vivo
[28] = Oral bioavailability in rat at 1.04 mg/kg; assay type: ADME, organism-based; conditions: in vivo; summary of the method: as §1
[29] = Clearance in rat at 0.79 mg/kg, iv or 1.58 mg/kg, po; assay type: ADME, organism-based; conditions: in vivo; summary of the method: as §1
[30] = Volume of distribution at steady state in rat at 0.79 mg/kg, iv or 1.58 mg/kg, po; assay type: ADME, organism-based; conditions: in vivo, read-out: Vdss; summary of the method: as §1
[31] = Half life in rat at 0.79 mg/kg, iv or 1.58 mg/kg, po; assay type: ADME, organism-based; conditions: in vivo; summary of the method: as §1
[32] = Oral bioavailability in rat at 1.58 mg/kg; assay type: ADME, organism-based; conditions: in vivo; summary of the method: as §1

Chain of Coagulation factor XI (P03951 19-387 limits assumed): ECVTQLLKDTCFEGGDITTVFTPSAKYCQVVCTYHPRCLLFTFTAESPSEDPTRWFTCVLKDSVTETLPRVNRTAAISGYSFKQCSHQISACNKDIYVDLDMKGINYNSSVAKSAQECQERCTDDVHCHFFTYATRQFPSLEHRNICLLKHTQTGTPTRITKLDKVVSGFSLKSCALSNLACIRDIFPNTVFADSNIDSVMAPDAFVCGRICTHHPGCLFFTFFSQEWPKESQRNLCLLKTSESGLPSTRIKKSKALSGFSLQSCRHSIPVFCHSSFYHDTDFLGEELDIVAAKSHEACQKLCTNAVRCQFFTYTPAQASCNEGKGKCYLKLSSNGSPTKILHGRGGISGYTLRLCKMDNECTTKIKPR
Chain of Coagulation factor XI (P03951 388-625 limits assumed): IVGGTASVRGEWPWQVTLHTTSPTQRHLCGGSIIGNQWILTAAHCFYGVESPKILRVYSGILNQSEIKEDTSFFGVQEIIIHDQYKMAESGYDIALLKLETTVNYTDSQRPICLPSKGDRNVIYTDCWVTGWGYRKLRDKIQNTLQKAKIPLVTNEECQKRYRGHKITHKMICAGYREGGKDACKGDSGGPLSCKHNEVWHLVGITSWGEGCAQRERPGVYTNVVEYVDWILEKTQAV
Chain of Plasminogen (P00747 97-580 limits assumed): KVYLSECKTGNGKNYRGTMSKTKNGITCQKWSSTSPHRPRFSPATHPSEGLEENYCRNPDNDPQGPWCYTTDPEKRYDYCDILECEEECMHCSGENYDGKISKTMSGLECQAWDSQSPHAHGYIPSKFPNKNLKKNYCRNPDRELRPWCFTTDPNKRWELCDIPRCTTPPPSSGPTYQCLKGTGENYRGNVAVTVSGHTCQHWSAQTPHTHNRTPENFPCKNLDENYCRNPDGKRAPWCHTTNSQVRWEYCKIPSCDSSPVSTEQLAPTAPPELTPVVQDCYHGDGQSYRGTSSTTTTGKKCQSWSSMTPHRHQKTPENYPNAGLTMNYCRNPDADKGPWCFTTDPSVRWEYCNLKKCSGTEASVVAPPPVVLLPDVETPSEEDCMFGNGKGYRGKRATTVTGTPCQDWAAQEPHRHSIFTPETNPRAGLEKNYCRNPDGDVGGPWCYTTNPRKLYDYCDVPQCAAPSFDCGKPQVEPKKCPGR
Chain of Plasminogen (P00747 581-810 limits assumed): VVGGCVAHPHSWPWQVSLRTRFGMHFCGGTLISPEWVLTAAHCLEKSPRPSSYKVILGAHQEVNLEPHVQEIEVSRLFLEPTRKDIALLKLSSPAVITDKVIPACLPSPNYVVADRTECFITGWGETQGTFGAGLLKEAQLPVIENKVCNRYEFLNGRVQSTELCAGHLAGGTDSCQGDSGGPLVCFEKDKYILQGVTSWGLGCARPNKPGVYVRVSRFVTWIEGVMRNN
Chain of Coagulation factor X (P00742 41-179 limits assumed): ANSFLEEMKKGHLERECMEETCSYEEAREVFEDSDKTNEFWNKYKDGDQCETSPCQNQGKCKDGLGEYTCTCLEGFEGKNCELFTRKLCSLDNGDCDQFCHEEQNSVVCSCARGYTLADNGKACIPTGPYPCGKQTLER
Chain of Coagulation factor X (P00742 235-488 limits assumed): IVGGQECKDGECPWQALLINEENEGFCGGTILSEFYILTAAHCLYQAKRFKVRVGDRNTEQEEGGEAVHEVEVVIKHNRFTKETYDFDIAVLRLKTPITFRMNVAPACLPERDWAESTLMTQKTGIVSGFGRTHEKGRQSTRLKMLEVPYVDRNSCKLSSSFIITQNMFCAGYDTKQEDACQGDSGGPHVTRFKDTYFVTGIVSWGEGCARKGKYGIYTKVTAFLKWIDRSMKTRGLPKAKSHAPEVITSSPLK
Chain of Vitamin K-dependent protein C (P04070 43-197 limits assumed): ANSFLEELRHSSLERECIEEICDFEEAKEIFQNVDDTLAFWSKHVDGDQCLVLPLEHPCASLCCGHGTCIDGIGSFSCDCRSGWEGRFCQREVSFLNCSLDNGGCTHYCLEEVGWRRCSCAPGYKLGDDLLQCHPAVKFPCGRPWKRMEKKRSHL
Chain of Vitamin K-dependent protein C (P04070 212-461 limits assumed): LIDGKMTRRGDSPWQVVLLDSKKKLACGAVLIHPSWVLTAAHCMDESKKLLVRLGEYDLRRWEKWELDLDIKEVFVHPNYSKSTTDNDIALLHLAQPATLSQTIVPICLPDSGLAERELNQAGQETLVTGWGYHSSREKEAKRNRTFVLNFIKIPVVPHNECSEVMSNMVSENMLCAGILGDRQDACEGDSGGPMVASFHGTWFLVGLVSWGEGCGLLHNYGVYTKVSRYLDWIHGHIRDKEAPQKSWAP
Chain of Coagulation factor IX (P00740 47-191 limits assumed): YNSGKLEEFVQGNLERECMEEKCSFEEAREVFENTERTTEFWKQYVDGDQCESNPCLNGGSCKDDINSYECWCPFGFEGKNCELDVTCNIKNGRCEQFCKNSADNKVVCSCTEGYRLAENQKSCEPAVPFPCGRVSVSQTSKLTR
Chain of Coagulation factor IX (P00740 227-461 limits assumed): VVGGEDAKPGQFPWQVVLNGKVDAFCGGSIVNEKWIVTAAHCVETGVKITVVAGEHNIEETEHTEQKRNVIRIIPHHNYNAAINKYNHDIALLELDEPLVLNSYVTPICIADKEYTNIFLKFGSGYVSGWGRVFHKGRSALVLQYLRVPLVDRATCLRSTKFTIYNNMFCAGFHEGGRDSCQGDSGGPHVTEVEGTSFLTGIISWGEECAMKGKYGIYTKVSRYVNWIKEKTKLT
Chain of Tissue-type plasminogen activator (P00750 whole entry): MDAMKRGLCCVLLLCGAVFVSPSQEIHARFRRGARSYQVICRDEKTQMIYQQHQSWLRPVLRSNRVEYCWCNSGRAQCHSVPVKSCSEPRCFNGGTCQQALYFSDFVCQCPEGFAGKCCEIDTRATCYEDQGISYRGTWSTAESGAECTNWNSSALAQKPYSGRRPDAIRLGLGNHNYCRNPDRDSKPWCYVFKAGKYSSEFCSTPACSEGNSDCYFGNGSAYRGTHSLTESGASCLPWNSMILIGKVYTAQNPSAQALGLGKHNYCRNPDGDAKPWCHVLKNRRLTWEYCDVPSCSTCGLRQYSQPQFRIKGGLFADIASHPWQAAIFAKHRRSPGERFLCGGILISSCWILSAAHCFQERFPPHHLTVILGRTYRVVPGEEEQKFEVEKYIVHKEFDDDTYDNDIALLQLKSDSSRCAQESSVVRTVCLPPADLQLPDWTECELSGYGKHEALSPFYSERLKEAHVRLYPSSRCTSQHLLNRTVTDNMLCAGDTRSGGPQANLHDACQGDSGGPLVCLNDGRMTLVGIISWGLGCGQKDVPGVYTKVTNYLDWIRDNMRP

For `COC(=O)Nc1ccc(-c2nc([C@H](Cc3ccccc3)NC(=O)NCc3cccc(Cl)c3)[nH]c2Cl)cc1`, the Ki [1] was 0.422 µM.
In the case of `COC(=O)Nc1ccc2c(c1)NC(=O)CC/C=C/C[C@H](N1CCN(c3cccc(Cl)c3)CC1=O)c1nc-2c[nH]1`, the half-life [2] is reported as 15 min.
`COC(=O)Nc1ccc(-c2nc([C@H](Cc3ccccc3)N(C)C(=O)/C=C/c3cc(Cl)ccc3-n3cnnn3)[nH]c2Cl)cc1` showed a Ki [1] of 0.189 µM.
Molecule `COC(=O)Nc1ccc2c(c1)NC(=O)CC/C=C/C[C@H](N1CC[C@H](c3cc(Cl)ccc3F)OC1=O)c1nc-2c(Cl)[nH]1` has a half-life [2] of 5 min and a half-life [3] of 18 min.
In the case of `COC(=O)Nc1ccc2c(c1)NC(=O)CC/C=C/C[C@H](N1CC[C@H](c3c(F)ccc(Cl)c3F)CC1=O)c1nc-2c[nH]1`, the half-life [2] is reported as 9 min and the half-life [3] is reported as 7 min.
Molecule `COC(=O)Nc1ccc(-c2c[nH]c([C@@H]3[C@@H](c4ccccc4)CCN3C(=O)/C=C/c3cc(Cl)ccc3-n3cnnn3)n2)cc1` has a Ki [1] of 0.372 µM.
With `COC(=O)Nc1ccc2c(c1)NC(=O)CC/C=C/C[C@H](N1CCC(c3cccc(Cl)c3)NC1=O)c1nc-2c[nH]1` (some centres not stated) the half-life [2] was 35 min and the half-life [3] was 18 min.
With `COC(=O)Nc1ccc2c(c1)NC(=O)CC/C=C/C[C@H](N1CC[C@H](c3cccc(Cl)c3)CC1=O)c1nc-2c[nH]1` the half-life [2] was 6 min, the half-life [3] was 5 min and the Papp A→B [4] was 4.6 ×10⁻⁶ cm/s. It also gave an AUC [5] of 0.031 µM·h, a clearance [6] of 188 mL/min/kg and a Vd [7] of 4.6 L/kg. The half-life [8] was 30 min, the bioavailability [9] was 15% and the Ki [10] was 4.85 µM. For the same molecule, the Ki [11] was > 27.1 µM, the Ki [12] was > 9 µM and the Ki [13] was > 3.05 µM. The Ki [14] was > 13.3 µM, the Ki [15] was > 6.26 µM and the Ki [16] was > 7.16 µM. For the same molecule, the Ki [17] was > 15.2 µM, the Ki [18] was > 6.15 µM and the Ki [19] was > 15.1 µM. It also gave a Papp B→A [20] of 30.9 ×10⁻⁶ cm/s.
With `COC(=O)Nc1ccc2c(c1)NC(=O)CC/C=C/C[C@H](N1CCC(c3c(F)ccc(Cl)c3F)NC1=O)c1nc-2c[nH]1` (some centres not stated) the half-life [2] was 41 min and the half-life [3] was 26 min.
Work on `COC(=O)Nc1ccc2c(c1)NC(=O)CC/C=C/C[C@H](N1CC[C@H](c3cc(Cl)ccc3C(F)(F)F)OC1=O)c1nc-2c(Cl)[nH]1` yielded a half-life [2] of 18 min and a half-life [3] of 49 min.
Molecule `COC(=O)Nc1ccc2c(c1)NC(=O)CC/C=C/C[C@H](N1CC[C@H](c3c(F)ccc(Cl)c3F)OC1=O)c1nc-2c[nH]1` has a half-life [2] of 8 min and a half-life [3] of 15 min.
For `COC(=O)Nc1ccc(-c2nc([C@H](Cc3ccccc3)N3CCC(c4cccc(Cl)c4)NC3=O)[nH]c2Cl)cc1` (some centres not stated), the Ki [1] was 0.175 µM.
Work on `COC(=O)Nc1ccc2c(c1)NC(=O)CC/C=C/C[C@H](N1CC[C@H](c3cccc(Cl)c3)OC1=O)c1nc-2c[nH]1` yielded an AUC [5] of 0.523 µM·h, a clearance [21] of 40 mL/min/kg and a Vd [22] of 1.3 L/kg. The half-life [23] was 48 min and the bioavailability [24] was 59%.
For `[2H][C@]1(c2c(F)ccc(Cl)c2F)CCN([C@H]2C/C=C/CCC(=O)Nc3cc(NC(=O)OC)ccc3-c3nc2[nH]c3Cl)C(=O)O1`, the half-life [2] was 16 min and the half-life [3] was 31 min.
For `COC(=O)Nc1ccc2c(c1)NC(=O)CC/C=C/C[C@H](NC(=O)/C=C/c1cccc(Cl)c1)c1nc-2c[nH]1`, the half-life [2] was 32 min, the half-life [3] was 45 min and the Papp A→B [4] was < 1.5 ×10⁻⁶ cm/s. It also gave an AUC [5] of 0.027 µM·h, a clearance [25] of 44 mL/min/kg and a Vd [26] of 3.2 L/kg. For the same molecule, the half-life [27] was 84 min, the bioavailability [28] was 2% and the Papp B→A [20] was 32.4 ×10⁻⁶ cm/s.
In the case of `COC(=O)Nc1ccc2c(c1)NC(=O)CC/C=C/C[C@H](N1CC[C@H](c3cccc(Cl)c3)OC1=O)c1nc-2c(Cl)[nH]1`, the half-life [2] is reported as 11 min and the half-life [3] is reported as 14 min.
Molecule `COC(=O)Nc1ccc(-c2nc([C@H](Cc3ccccc3)NC(=O)CCc3cccc(Cl)c3)[nH]c2Cl)cc1` has a Ki [1] of 0.871 µM.
With `COC(=O)Nc1ccc(-c2cn3c(n2)C(Cc2ccccc2)N(C(=O)/C=C/c2cc(Cl)ccc2-n2cnnn2)CCC3)cc1` (configuration not stated) the Ki [1] was > 13.3 µM.
Molecule `COC(=O)Nc1ccc2c(c1)NC(=O)CC/C=C/C[C@H](N1CC[C@H](c3c(F)ccc(Cl)c3F)OC1=O)c1nc-2c(Cl)[nH]1` has a half-life [2] of 9 min and a half-life [3] of 22 min.
With `COC(=O)Nc1ccc2c(c1)NC(=O)CC/C=C/C[C@H](NC(=O)/C=C/c1cc(Cl)ccc1-n1cnnn1)c1nc-2c[nH]1` the half-life [2] was 41 min, the half-life [3] was 39 min and the Papp A→B [4] was < 1.5 ×10⁻⁶ cm/s. It also gave an AUC [5] of 0.011 µM·h, a clearance [29] of 28 mL/min/kg and a Vd [30] of 0.7 L/kg. The half-life [31] was 42 min, the bioavailability [32] was 0.8% and the Papp B→A [20] was 5.8 ×10⁻⁶ cm/s.
